Measured values: ChEMBL document CHEMBL3351675, “Novel benzenesulfonylureas containing thiophenylpyrazoline moiety as potential antidiabetic and anticancer agents” (Bioorg Med Chem Lett, 2014)
Activity calls are given as the source filed them. No cut-off for these calls is given here.

Experiments:
[1] = Anticancer activity against human UACC257 cells assessed as cell growth level at 10 uM after 48 hrs by sulforhodamine B assay; type: functional, UACC-257
[2] = Anticancer activity against human UACC62 cells assessed as cell growth level at 10 uM after 48 hrs by sulforhodamine B assay; type: functional, UACC-62
[3] = Anticancer activity against human OVCAR3 cells assessed as cell growth level at 10 uM after 48 hrs by sulforhodamine B assay; type: functional, OVCAR-3
[4] = Anticancer activity against human OVCAR4 cells assessed as cell growth level at 10 uM after 48 hrs by sulforhodamine B assay; type: functional, OVCAR-4
[5] = Anticancer activity against human OVCAR8 cells assessed as cell growth level at 10 uM after 48 hrs by sulforhodamine B assay; type: functional, OVCAR-8
[6] = Anticancer activity against human NCI-ADR-RES cells assessed as cell growth level at 10 uM after 48 hrs by sulforhodamine B assay; type: functional
[7] = Anticancer activity against human SKOV3 cells assessed as cell growth level at 10 uM after 48 hrs by sulforhodamine B assay; type: functional, SK-OV-3
786-0 = experiment: Anticancer activity against human 786-0 cells assessed as cell growth level at 10 uM after 48 hrs by sulforhodamine B assay; type: functional
A498 = experiment: Anticancer activity against human A498 cells assessed as cell growth level at 10 uM after 48 hrs by sulforhodamine B assay; type: functional
ACHN = experiment: Anticancer activity against human ACHN cells assessed as cell growth level at 10 uM after 48 hrs by sulforhodamine B assay; type: functional
CAKI-1 = experiment: Anticancer activity against human CAKI-1 cells assessed as cell growth level at 10 uM after 48 hrs by sulforhodamine B assay; type: functional
TK-10 = experiment: Anticancer activity against human TK10 cells assessed as cell growth level at 10 uM after 48 hrs by sulforhodamine B assay; type: functional
[8] = Anticancer activity against human UO31 cells assessed as cell growth level at 10 uM after 48 hrs by sulforhodamine B assay; type: functional, UO-31
[9] = Anticancer activity against human PC3 cells assessed as cell growth level at 10 uM after 48 hrs by sulforhodamine B assay; type: functional, PC-3
DU-145 = experiment: Anticancer activity against human DU145 cells assessed as cell growth level at 10 uM after 48 hrs by sulforhodamine B assay; type: functional
MCF7 = experiment: Anticancer activity against human MCF7 cells assessed as cell growth level at 10 uM after 48 hrs by sulforhodamine B assay; type: functional
MDA-MB-231 = experiment: Anticancer activity against human MDA-MB-231 cells assessed as cell growth level at 10 uM after 48 hrs by sulforhodamine B assay; type: functional
[10] = Anticancer activity against human Hs 578T cells assessed as cell growth level at 10 uM after 48 hrs by sulforhodamine B assay; type: functional
[11] = Anticancer activity against human BT549 cells assessed as cell growth level at 10 uM after 48 hrs by sulforhodamine B assay; type: functional, BT-549
T47D = experiment: Anticancer activity against human T47D cells assessed as cell growth level at 10 uM after 48 hrs by sulforhodamine B assay; type: functional
[12] = Anticancer activity against human NCI60 cells assessed as cell growth level at 10 uM after 48 hrs by sulforhodamine B assay; type: functional
Rattus norvegicus = experiment: Antidiabetic activity in overnight fasted Wistar rat assessed as reduction in plasma glucose level at 30 mg/kg, po by oral glucose tolerance test; type: functional, organism-based; set-up: dose 30 mg/kg
In short: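 Normal Wistar rats were given a glucose load by the oral glucose tolerance method, and plasma glucose rise was followed after oral test dosing. Glibenclamide was the reference drug. Data are mean ± SEM of six observations versus control, analysed by one-way ANOVA with Dunnett test (p < 0.05, p < 0.01).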

CCRF-CEM = experiment: Anticancer activity against human CCRF-CEM cells assessed as cell growth level at 10 uM after 48 hrs by sulforhodamine B assay; type: functional
K562 = experiment: Anticancer activity against human K562 cells assessed as cell growth level at 10 uM after 48 hrs by sulforhodamine B assay; type: functional
[13] = Anticancer activity against human MOLT4 cells assessed as cell growth level at 10 uM after 48 hrs by sulforhodamine B assay; type: functional, MOLT-4
[14] = Anticancer activity against human RPMI8226 cells assessed as cell growth level at 10 uM after 48 hrs by sulforhodamine B assay; type: functional, RPMI-8226
SR = experiment: Anticancer activity against human SR cells assessed as cell growth level at 10 uM after 48 hrs by sulforhodamine B assay; type: functional
HOP-62 = experiment: Anticancer activity against human HOP62 cells assessed as cell growth level at 10 uM after 48 hrs by sulforhodamine B assay; type: functional
[15] = Anticancer activity against human HOP92 cells assessed as cell growth level at 10 uM after 48 hrs by sulforhodamine B assay; type: functional, HOP-92
NCI-H226 = experiment: Anticancer activity against human NCI-H226 cells assessed as cell growth level at 10 uM after 48 hrs by sulforhodamine B assay; type: functional
NCI-H460 = experiment: Anticancer activity against human NCI-H460 cells assessed as cell growth level at 10 uM after 48 hrs by sulforhodamine B assay; type: functional
[16] = Anticancer activity against human HCT116 cells assessed as cell growth level at 10 uM after 48 hrs by sulforhodamine B assay; type: functional, HCT-116
[17] = Anticancer activity against human HCT15 cells assessed as cell growth level at 10 uM after 48 hrs by sulforhodamine B assay; type: functional, HCT-15
KM12 = experiment: Anticancer activity against human KM12 cells assessed as cell growth level at 10 uM after 48 hrs by sulforhodamine B assay; type: functional
SW-620 = experiment: Anticancer activity against human SW620 cells assessed as cell growth level at 10 uM after 48 hrs by sulforhodamine B assay; type: functional
[18] = Anticancer activity against human SF295 cells assessed as cell growth level at 10 uM after 48 hrs by sulforhodamine B assay; type: functional, SF-295
SNB-19 = experiment: Anticancer activity against human SNB19 cells assessed as cell growth level at 10 uM after 48 hrs by sulforhodamine B assay; type: functional
U-251 = experiment: Anticancer activity against human U251 cells assessed as cell growth level at 10 uM after 48 hrs by sulforhodamine B assay; type: functional
[19] = Anticancer activity against human LOXIMVI cells assessed as cell growth level at 10 uM after 48 hrs by sulforhodamine B assay; type: functional, LOX IMVI
Malme-3M = experiment: Anticancer activity against human MALME-3M cells assessed as cell growth level at 10 uM after 48 hrs by sulforhodamine B assay; type: functional
M14 = experiment: Anticancer activity against human M14 cells assessed as cell growth level at 10 uM after 48 hrs by sulforhodamine B assay; type: functional
MDA-MB-435 = experiment: Anticancer activity against human MDA-MB-435 cells assessed as cell growth level at 10 uM after 48 hrs by sulforhodamine B assay; type: functional
SK-MEL-28 = experiment: Anticancer activity against human SK-MEL-28 cells assessed as cell growth level at 10 uM after 48 hrs by sulforhodamine B assay; type: functional
[20] = molecular target: Peroxisome proliferator-activated receptor gamma (Mus musculus) (UniProt P37238); experiment: Transactivation of PPARgamma (mouse) expressed in 3T3-L1 cells incubated for 24 hrs by luciferase reporter gene assay relative to rosiglitazone
Chain of Peroxisome proliferator-activated receptor gamma (Mus musculus) (P37238 whole entry, looked up): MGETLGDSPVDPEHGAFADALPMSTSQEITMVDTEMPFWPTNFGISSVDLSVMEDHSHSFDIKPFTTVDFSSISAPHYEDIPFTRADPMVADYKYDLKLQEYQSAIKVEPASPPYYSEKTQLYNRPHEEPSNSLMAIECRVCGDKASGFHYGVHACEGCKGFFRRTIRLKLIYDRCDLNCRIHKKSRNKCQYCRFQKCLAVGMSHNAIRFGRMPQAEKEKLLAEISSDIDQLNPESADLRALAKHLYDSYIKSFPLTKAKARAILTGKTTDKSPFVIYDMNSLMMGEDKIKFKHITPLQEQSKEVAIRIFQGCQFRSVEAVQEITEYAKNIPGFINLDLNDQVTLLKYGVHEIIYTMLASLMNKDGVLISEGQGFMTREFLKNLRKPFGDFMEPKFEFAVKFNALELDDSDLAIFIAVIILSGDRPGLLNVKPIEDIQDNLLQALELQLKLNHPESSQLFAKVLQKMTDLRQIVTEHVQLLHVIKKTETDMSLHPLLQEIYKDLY

## COc1ccc(NC(=O)NS(=O)(=O)c2ccc(N3N=C(c4cccs4)CC3c3ccc(C)s3)cc2)cc1 (stereo not drawn)
[1]
  Activity: 49.98%
[2]
  Activity: 31%
[3]
  Activity: 106.38%
[4]
  Activity: 102.84%
[5]
  Activity: 106.9%
[6]
  Activity: 103.44%
[7]
  Activity: 82.55%
786-0
  Activity: 100.87%
A498
  Activity: 101.86%
ACHN
  Activity: 93.16%
CAKI-1
  Activity: 94.74%
TK-10
  Activity: 96.03%
[8]
  Activity: 87.18%
[9]
  Activity: 96.33%
DU-145
  Activity: 105.62%
MCF7
  Activity: 99.04%
MDA-MB-231
  Activity: 113.39%
[10]
  Activity: 97.52%
[11]
  Activity: 116.23%
T47D
  Activity: 85.68%
[12]
  Activity: 87.76%
Rattus norvegicus
  inhibition: Active
CCRF-CEM
  Activity: 88.12%
K562
  Activity: 111.39%
[13]
  Activity: 94.7%
[14]
  Activity: 95.29%
SR
  Activity: 75.83%
HOP-62
  Activity: 81.02%
[15]
  Activity: 87.06%
NCI-H226
  Activity: 110.15%
NCI-H460
  Activity: 108.95%
[16]
  Activity: 98.77%
[17]
  Activity: 102.46%
KM12
  Activity: 98.51%
SW-620
  Activity: 107.16%
[18]
  Activity: 104.7%
SNB-19
  Activity: 103.16%
U-251
  Activity: 98.07%
[19]
  Activity: 96.81%
Malme-3M
  Activity: 31.15%
M14
  Activity: 52.12%
MDA-MB-435
  Activity: 52.3%
SK-MEL-28
  Activity: 48.3%
[20]
  Activity: inactive

## Cc1ccc(NC(=O)NS(=O)(=O)c2ccc(N3N=C(c4cccs4)CC3c3ccc(C)s3)cc2)cc1 (stereo not drawn)
[1]
  Activity: 61.42%
[2]
  Activity: 40.91%
[3]
  Activity: 98.17%
[4]
  Activity: 106.4%
[5]
  Activity: 99.82%
[6]
  Activity: 102.87%
[7]
  Activity: 78.27%
786-0
  Activity: 103.79%
A498
  Activity: 109%
ACHN
  Activity: 96.6%
CAKI-1
  Activity: 95.78%
TK-10
  Activity: 96.78%
[8]
  Activity: 85.69%
[9]
  Activity: 86.34%
DU-145
  Activity: 102.33%
MCF7
  Activity: 97.09%
MDA-MB-231
  Activity: 116.79%
[10]
  Activity: 96.05%
[11]
  Activity: 74.25%
T47D
  Activity: 78.79%
[12]
  Activity: 89.29%
Rattus norvegicus
  inhibition: Active
CCRF-CEM
  Activity: 87.89%
K562
  Activity: 113.81%
[13]
  Activity: 94.41%
[14]
  Activity: 83.37%
SR
  Activity: 84.69%
HOP-62
  Activity: 76.92%
[15]
  Activity: 84.91%
NCI-H226
  Activity: 110.48%
NCI-H460
  Activity: 103.16%
[16]
  Activity: 85.12%
[17]
  Activity: 99.31%
KM12
  Activity: 97.36%
SW-620
  Activity: 106.34%
[18]
  Activity: 100.07%
SNB-19
  Activity: 108.18%
U-251
  Activity: 94.12%
[19]
  Activity: 99.74%
Malme-3M
  Activity: 40.64%
M14
  Activity: 58.39%
MDA-MB-435
  Activity: 61.95%
SK-MEL-28
  Activity: 47.8%
[20]
  Activity: inactive
